Screens as filed in PubChem BioAssay.
Dynein cargo inh: inhibitors of GR-EGFP nuclear translocation, primary screen, dynein cargo transport inhibitor project, imaging, high-content, 3617.4 mouse cells; AID 1381, 2008; test concentration mostly 20 µM; stimulated with dexamethasone, 1 µM; active compounds read low; 0.47% of 220,000 active; z-score, hits read low;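 active means plate z-score of nuclear minus cytoplasmic receptor signal below a set negative limit, without overly bright fluorescence or cell loss, cut at about -3.5 in these data, passing the limit was not always enough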;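 further: z-score of nuclear minus cytoplasmic ring GR-EGFP intensity difference per well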
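Buffer or medium: tet-free, stripped-serum medium; Also added: dexamethasone, 1.0 µM final; Technique: high-content fluorescence imaging after fixation; Times: 48 h induction, 1 h compound, 30 min dex at 37 °C; Read-out: per-cell GR-EGFP intensity, nucleus versus surrounding cytoplasmic ring, well-averaged.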
T cruzi inh: inhibitors of intracellular T. cruzi growth, primary screen, luminescence, NIH3T3 host cells. T. cruzi beta-gal in NIH3T3, 90 h. inhibition, % (concentration not given with the values). 1.4% of 300,000 active. AID 1885, 2009;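 active means mean inhibition across valid replicates above about 55%, limit read from the data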;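 further: signal also drops with host cell toxicity which is not excluded here; 0% = plate median of DMSO wells and 100% = zero luminescence signal; higher percent means less beta-gal luminescence so fewer parasites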
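Assay system: NIH/3T3 host cells with β-galactosidase reporter T. cruzi; input: 5,000 host fibroblasts per well; compound: single 50 nL compound addition per well in DMSO; timing: ≥90 h infection period, 3 h prior cell attachment; measured by: GalScreen β-gal luminescence, detergent lysis, 60 min; evaluation: percent inhibition of parasite-derived β-gal signal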
UPR XBP1 act: activators of adaptive XBP1 UPR arm, primary screen, cell-based, CHO-XBP1 luciferase reporter, luminescence, uHTS. IRE1-XBP1 UPR activation; percent of tunicamycin response, DMSO as zero. activation, % at 20 µM. 0.33% of 330,000 active. AID 463104, 2010;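 active means versus positive control, 20 µM dose yields 30% or more activation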;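 further: 100% = tunicamycin at 10 µg/mL and 0% = DMSO only wells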
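Material: CHO-XBP1 cells stably carrying IRE1-XBP1-driven luciferase reporter / Amount: 1000 cells per well / Compound: 20 µM, 1% DMSO / Times: 6 h treatment, 37 °C / Detection: luciferase luminescence / Measure: % activation of reporter signal versus tunicamycin and DMSO controls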
CHOP inh: inhibitors of CHOP promoter induction, primary screen, cell-based, unfolded protein response, luciferase reporter; CHO-K1 CHOP-promoter luciferase, tunicamycin-induced, 15-18 h; AID 2732, 2010; 3.8% of 220,000 active; inhibition, % at 10 µM;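 active means compounds that reduced the stress-induced luciferase reporter signal by more than about 70% of percent inhibition, limit read from the data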;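 further: 0% = tunicamycin plus vehicle and 100% = wells without tunicamycin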
Lmaj promast: Leishmania major promastigote growth inhibition, primary screen; Leishmania major promastigotes, resazurin fluorescence viability; inhibition, % at 10 µM; 9% of 200,000 active; AID 1063, 2008; in the data active means inhibition above about 50%;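 further: promastigotes grown with compound for 44 hours at 28 °C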
CHOP UPR activ: activators of apoptotic CHOP UPR arm, primary screen, cell-based, CHO-CHOP luciferase reporter, luminescence, uHTS; AID 449763, 2010; activation, % at 10 µM; UPR activation; percent of tunicamycin response over DMSO baseline; 0.34% of 330,000 active;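 active means at 10 µM dose, activation of 40% or more, normalized to positive control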;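 further: 100% = tunicamycin at 10 µg/mL and 0% = DMSO alone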
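Assay system: CHO-CHOP cells, stable luciferase reporter of PERK-eIF2a-CHOP signalling / Buffer or medium: F12 plus 10% serum / Compound dosing: one dose, 10 µM in 0.5% DMSO / Times: 6 h compound treatment, 37 °C / Technique: luciferase luminescence / Read-out: % reporter activation, DMSO baseline versus tunicamycin full activation / Benchmarks: tunicamycin and DMSO controls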
* = called active by the depositor. The full list was thinned out, with hits kept by preference.

Screening CCNC(=S)N(CCc1c(C)[nH]c2ccc(Cl)cc12)Cc1ccco1 returned Dynein cargo inh -0.075, T cruzi inh 72*, UPR XBP1 act -3, CHOP inh 25, Lmaj promast 43 and CHOP UPR activ 0.
COc1ccc(C(C(=O)NC2CCCCC2)N(C(=O)c2ccccn2)c2cccnc2)cc1 (configuration not stated) was read as Dynein cargo inh 0.74, T cruzi inh -4, UPR XBP1 act -2, CHOP inh -2, Lmaj promast -3 and CHOP UPR activ -3.
For O=C(Nc1ccc2c(c1)OCO2)NC1CCN(Cc2ccccc2)CC1 the results were Dynein cargo inh -0.23, T cruzi inh 56*, UPR XBP1 act -2, CHOP inh 11, Lmaj promast 78* and CHOP UPR activ 1.
COc1ccc(-n2nnc3c(SCC(=O)NCC4CCCO4)ncnc32)cc1 (configuration not stated) was read as Dynein cargo inh -0.47, UPR XBP1 act -3, CHOP inh -54, Lmaj promast 75* and CHOP UPR activ -1.
Cc1ccc(S(=O)(=O)N2CCCCC2)cc1NC(=O)Nc1ccc(Cl)cc1Cl was read as Dynein cargo inh -0.73, T cruzi inh 55*, UPR XBP1 act 8, CHOP inh 33, Lmaj promast 36 and CHOP UPR activ 9.
Screening CC(C)CNC(=S)N1CCN(C(c2ccccc2)c2ccccc2)CC1 returned Dynein cargo inh 0.07, T cruzi inh 14, UPR XBP1 act -2, CHOP inh 41, Lmaj promast 39 and CHOP UPR activ 3.
Screening COc1ccc(-n2cnnc2SCC(=O)Nc2ccc(N3CCOCC3)cc2)cc1 returned Dynein cargo inh 0.83, T cruzi inh -13, UPR XBP1 act 1, CHOP inh 24, Lmaj promast 52* and CHOP UPR activ -1.
`CCC(C)[C@H](NC(=O)N1CCN(c2cccc(C(F)(F)F)c2)CC1)C(=O)OC` (some centres not stated) gave Dynein cargo inh -0.46, T cruzi inh 24, UPR XBP1 act -4, CHOP inh 81*, Lmaj promast 3 and CHOP UPR activ -2.
NS(=O)(=O)c1ccc(N2N=C(c3ccccc3)CC2c2ccccc2)cc1 (configuration not stated) was read as Dynein cargo inh 0.34, T cruzi inh 10, UPR XBP1 act -3, CHOP inh 81*, Lmaj promast 0 and CHOP UPR activ 0.
Screening CC(C)(C)n1nnnc1C(c1ccccn1)N(Cc1ccccc1)Cc1ccc(Cl)cc1 (configuration not stated) returned Dynein cargo inh -0.75, T cruzi inh 40, UPR XBP1 act 2, CHOP inh 56, Lmaj promast 53* and CHOP UPR activ 1.
Screening Cc1nn(Cc2ccccc2)c2c1C(c1ccncc1)C(C#N)=C(N)O2 (configuration not stated) returned T cruzi inh -12, UPR XBP1 act -2, CHOP inh -16 and CHOP UPR activ -2.
For Cc1ccc(-c2nnc(Nc3ccccc3)o2)cc1 the results were Dynein cargo inh 0.36, T cruzi inh -9, UPR XBP1 act -8, CHOP inh 84*, Lmaj promast 4 and CHOP UPR activ -6.
CC(C)CNC(=O)c1cccc(NC(=O)c2ccc3c(c2)C(=O)N(C)C3=O)c1 was read as T cruzi inh -4, UPR XBP1 act -4 and CHOP UPR activ 0.
Screening COc1ccc2c(c1)c1nnc(SCC(=O)N3CCCCC3C)nc1n2C (configuration not stated) returned Dynein cargo inh 0.0057, T cruzi inh 25, CHOP inh 6 and Lmaj promast 85*.
CCN(CC)S(=O)(=O)c1ccc(N2CCCC2)c(NC(=O)c2ccc(N3CCCC3=O)cc2)c1 was read as T cruzi inh 0, UPR XBP1 act 3 and CHOP UPR activ 0.
`COc1ccc(C(=O)C2CCN(CC(=O)Nc3ccc(C)cc3)CC2)cc1` gave T cruzi inh 21, UPR XBP1 act -2 and CHOP UPR activ -2.
For CC1CCCN(CCCNC(=O)c2ccc(CS(=O)(=O)Cc3cccc(Cl)c3)o2)C1 (configuration not stated) the results were T cruzi inh 7, UPR XBP1 act -3 and CHOP UPR activ -1.
For O=C1/C(=C/c2cccc([N+](=O)[O-])c2)CCc2ccccc21 the results were Dynein cargo inh -1.5, T cruzi inh 3, UPR XBP1 act 2, CHOP inh 16, Lmaj promast 95* and CHOP UPR activ 4.
CCC(=O)Nc1nc2c(OC)ccc(OC)c2s1 was read as Dynein cargo inh 0.88, T cruzi inh -12, UPR XBP1 act 2, CHOP inh 10, Lmaj promast 1 and CHOP UPR activ 1.
COc1ccc(NC(=O)CSc2nnc(-c3cccs3)n2N)cc1S(N)(=O)=O was read as UPR XBP1 act -1 and CHOP UPR activ -1.
For COc1cccc2cc(C(=O)N3CCN(c4ccccc4F)CC3)c(=O)oc12 the results were Dynein cargo inh -0.17, T cruzi inh -4, UPR XBP1 act 0, CHOP inh 4, Lmaj promast -5 and CHOP UPR activ 0.
`COc1ccc(/C=C2\CCC/C(=C\c3ccc(OC)c(OC)c3OC)C2=O)c(OC)c1OC` gave T cruzi inh 3, UPR XBP1 act 0 and CHOP UPR activ -1.
Screening COc1cc(/C=N/Nc2ccc(F)cc2F)cc(OC)c1O returned Dynein cargo inh -0.6, T cruzi inh 15, UPR XBP1 act -4, CHOP inh -168, Lmaj promast 68* and CHOP UPR activ 1.
Cc1ccc2c(c1)C(=O)C(=O)N2CCOc1ccccc1 was read as Dynein cargo inh 1.4, T cruzi inh 16, UPR XBP1 act 16, CHOP inh -55, Lmaj promast 34 and CHOP UPR activ 2.
For Nc1c(C(=O)OCC2CCCO2)c2nc3ccccc3nc2n1C1CCCC1 (configuration not stated) the results were Dynein cargo inh 1.9, T cruzi inh 17, UPR XBP1 act 8, Lmaj promast 51* and CHOP UPR activ 0.
For O=C(CC(c1ccccc1)c1ccccc1)Nc1ccc(C(=O)O)cc1 the results were T cruzi inh 0, UPR XBP1 act -1 and CHOP UPR activ -1.
Cc1cccc(Nc2nc(N)c([N+](=O)[O-])c(N3CCCC(C)C3)n2)c1 (configuration not stated) was read as Dynein cargo inh 0.075, T cruzi inh 2, UPR XBP1 act 5, CHOP inh 103*, Lmaj promast 20 and CHOP UPR activ 0.
